Paper PMC11897355 (Nature Communications, 2025)
Positions count from the first letter of the chain named. “Also recorded” adds a separate entry of the source. Values belong to the compound of their own block, whether it stands above or below them.

Experiments:
HEK-293F cells = assay: Cholesterol quantification after MβCD or wsCHOL treatment; assay type: cell-based, human
WT GlyT1 [1] = molecular target: T1, WT GlyT1 (Homo sapiens, UniProt P48067); assay: [3H]glycine kinetic uptake assay, WT GlyT1; assay type: cell-based
T1 sequence (P48067 1-652 isoform P48067-3): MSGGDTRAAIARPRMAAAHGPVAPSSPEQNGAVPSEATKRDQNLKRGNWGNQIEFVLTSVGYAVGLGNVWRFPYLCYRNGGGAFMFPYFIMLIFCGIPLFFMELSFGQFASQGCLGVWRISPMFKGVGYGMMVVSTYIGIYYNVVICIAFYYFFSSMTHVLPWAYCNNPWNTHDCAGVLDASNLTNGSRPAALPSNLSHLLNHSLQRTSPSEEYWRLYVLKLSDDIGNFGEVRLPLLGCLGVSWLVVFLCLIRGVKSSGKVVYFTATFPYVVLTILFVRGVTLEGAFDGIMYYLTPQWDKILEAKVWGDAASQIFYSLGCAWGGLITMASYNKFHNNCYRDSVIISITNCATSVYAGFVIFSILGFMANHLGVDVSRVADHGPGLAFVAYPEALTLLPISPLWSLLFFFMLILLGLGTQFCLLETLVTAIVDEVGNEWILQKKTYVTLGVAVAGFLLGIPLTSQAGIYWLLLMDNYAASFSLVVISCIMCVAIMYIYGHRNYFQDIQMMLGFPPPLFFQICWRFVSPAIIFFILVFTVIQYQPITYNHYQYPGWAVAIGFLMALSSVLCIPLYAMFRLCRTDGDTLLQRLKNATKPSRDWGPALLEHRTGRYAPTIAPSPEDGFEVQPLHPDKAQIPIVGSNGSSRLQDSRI

WT GlyT1 [2] = assay: Cell surface biotinylation and immunoblot; assay type: cell-based, human; settings: 2.5 mg/mL and 3.5 mg/mL MβCD
wild-type GlyT1 = molecular target: T2, wild-type GlyT1 (Homo sapiens, UniProt P48067); assay: [3H]glycine uptake inhibition assay, wild-type GlyT1 in HEK-293F cells; assay type: cell-based; settings: IC50, [3H]glycine uptake
T2 sequence (P48067 1-652 isoform P48067-3): T1 sequence (P48067 1-652 isoform P48067-3)
How it was run: (§1)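 HEK-293F cells (2.5 × 10^6/mL) infected with baculovirus carrying wild-type or sequence-verified mutant human GlyT1. Cells collected after 15 h and washed in HEPES-Tris pH 7.4 uptake buffer, then preincubated 10 min with graded inhibitor. Uptake ran 1 min at 25 °C with 25 μM [3H]glycine/unlabeled glycine (1:2500). Two cold washes, lysis in 1% Triton X-100, scintillation counting. Uptake normalized to untreated cells. Three independent experiments in triplicate; IC50 fitted to mean data.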

G319S GlyT1 mutant = molecular target: T3, G319S GlyT1 mutant (Homo sapiens, UniProt P48067, G373S); assay: [3H]glycine uptake inhibition assay, GlyT1 G319S mutant; assay type: cell-based
T3 sequence (P48067 1-652 isoform P48067-3 G319S): T1 sequence (P48067 1-652 isoform P48067-3) with G319S
How it was run: as §1

L422T GlyT1 mutant = molecular target: T4, L422T GlyT1 mutant (Homo sapiens, UniProt P48067, L476T); assay: [3H]glycine uptake inhibition assay, GlyT1 L422T mutant; assay type: cell-based
T4 sequence (P48067 1-652 isoform P48067-3 L422T): T1 sequence (P48067 1-652 isoform P48067-3) with L422T
How it was run: as §1

GlyT1 = settings: rat primary neurons; cited from earlier work
wild-type GlyT2 [3] = molecular target: T5, wild-type GlyT2 (Homo sapiens, UniProt Q9Y345); assay: [3H]glycine uptake inhibition assay, wild-type GlyT2; assay type: cell-based
T5 sequence (Q9Y345 1-797): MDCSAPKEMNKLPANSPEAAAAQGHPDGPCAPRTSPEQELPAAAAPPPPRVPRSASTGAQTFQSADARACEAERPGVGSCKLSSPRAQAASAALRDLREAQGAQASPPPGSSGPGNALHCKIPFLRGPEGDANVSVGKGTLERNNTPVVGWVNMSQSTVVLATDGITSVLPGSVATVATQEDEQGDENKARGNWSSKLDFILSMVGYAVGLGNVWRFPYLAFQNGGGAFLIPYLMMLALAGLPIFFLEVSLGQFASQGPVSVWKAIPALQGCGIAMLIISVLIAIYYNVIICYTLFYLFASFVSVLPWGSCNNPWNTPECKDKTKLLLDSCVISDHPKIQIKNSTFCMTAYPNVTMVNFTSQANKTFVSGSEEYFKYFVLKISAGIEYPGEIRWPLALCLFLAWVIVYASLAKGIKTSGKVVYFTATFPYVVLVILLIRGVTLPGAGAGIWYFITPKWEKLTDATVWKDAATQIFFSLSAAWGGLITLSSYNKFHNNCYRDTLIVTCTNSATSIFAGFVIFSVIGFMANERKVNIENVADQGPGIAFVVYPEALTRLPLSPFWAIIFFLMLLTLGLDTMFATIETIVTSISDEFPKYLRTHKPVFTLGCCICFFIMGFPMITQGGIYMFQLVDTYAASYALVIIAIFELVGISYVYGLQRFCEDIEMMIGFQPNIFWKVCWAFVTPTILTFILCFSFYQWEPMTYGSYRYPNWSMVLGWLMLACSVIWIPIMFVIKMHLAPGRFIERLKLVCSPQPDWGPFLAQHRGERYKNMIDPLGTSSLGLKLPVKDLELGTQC

S479G GlyT2 mutant = molecular target: T6, S479G GlyT2 mutant (Homo sapiens, UniProt Q9Y345, S479G); assay: [3H]glycine uptake inhibition assay, GlyT2 S479G mutant; assay type: cell-based
T6 sequence (Q9Y345 1-797 S479G): T5 sequence (Q9Y345 1-797) with S479G

wild-type GlyT2 [4] = molecular target: T5, wild-type GlyT2; settings: cited from earlier work

reduction of Vmax compared to WT GlyT1 (WT GlyT1 [1]; 2.5 mg/mL MβCD): about 19.6% | reduction of Vmax compared to WT GlyT1 (WT GlyT1 [1]; 3.5 mg/mL MβCD): ~26.7% | effect on Km values (WT GlyT1 [1]; 2.5 and 3.5 mg/mL MβCD): remained relatively unaffected
Compound: Methyl-β-cyclodextrin [MβCD]
decrease of cholesterol content on the membrane (HEK-293F cells; 2.5 mg/mL MβCD): 10% | decrease of cholesterol content on the membrane (HEK-293F cells; 3.5 mg/mL MβCD): 20% | effect on surface expression of GlyT1 (WT GlyT1 [2]): without altering the surface expression

IC50 (wild-type GlyT1; wild-type GlyT1): 0.162 ± 0.0196 µM | IC50 (L422T GlyT1 mutant): 5.25 ± 0.33 µM
Compound: C[C@@H](Oc1ccc(S(C)(=O)=O)cc1C(=O)N1C[C@@H]2C[C@]2(c2cc(C(F)(F)F)on2)C1)C(F)(F)F [iclepertin]
inhibition of G319S mutant (G319S GlyT1 mutant): not inhibited; also recorded: no visible inhibition effect | IC50 (GlyT1): 0.0052 ± 0.0012 µM

IC50 (wild-type GlyT1; wild-type GlyT1, mean ± S.E.M.): 96.8 ± 13.7 µM | IC50 (G319S GlyT1 mutant): 18600 ± 1550 µM | reduction of inhibitory potency on G319S compared to WT GlyT1 (G319S GlyT1 mutant): ~ 200 fold | sensitivity of WT GlyT2 to inhibition (wild-type GlyT2 [3]): not sensitive
Compound: CNCC(=O)O [sarcosine, N-methyl glycine]
susceptibility of S479G GlyT2 to inhibition (S479G GlyT2 mutant): susceptibility similar to that of WT GlyT1 | inhibition of GlyT1 versus GlyT2 (wild-type GlyT2 [4]): can inhibit GlyT1 but not GlyT2

Km (WT GlyT1 [1]; WT GlyT1, untreated cells): 126 µM
Compound: NCC(=O)O [glycine]
